Sampled rows, rich in hits. Any-hit rate of the full collection: about 2.7%.
PAFAH1B2 FP inh = PAFAH1B2 enzyme inhibitors, primary screen, biochemical, fluorescence polarization, human. inhibition, % at 3.39 µM. recombinant PAFAH1B2, FP-rhodamine activity probe. actives 1.2% (n = 340,000). Platelet-activating factor acetylhydrolase IB subunit alpha2 (Homo sapiens), P68402;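 active = inhibition above the mean of all tested compounds plus 3 SD, cut at about 24% in these data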;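 note: 0% = enzyme with DMSO and 100% = wells lacking PAFAH1B2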
PAFAH1B3 inh = PAFAH1B3 enzyme inhibitors, primary screen, biochemical, fluorescence polarization, human; Platelet-activating factor acetylhydrolase IB subunit alpha1 (Homo sapiens), Q15102; recombinant PAFAH1B3, FP-rhodamine probe; inhibition, % at 3.39 µM; actives 0.28% (n = 340,000);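 active = inhibition above the screen-wide average of all tested compounds plus 3 SD, cut at about 25% in these data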;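 note: 0% = enzyme with DMSO only and 100% = wells lacking PAFAH1B3 protein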
PAFAH2 FP inh = PAFAH2 enzyme inhibitors, primary screen, biochemical, fluorescence polarization, human. Platelet-activating factor acetylhydrolase 2, cytoplasmic (Homo sapiens), Q99487. recombinant PAFAH2, FP-rhodamine activity probe. inhibition, % at 3.39 µM. actives 0.99% (n = 340,000). AID 492956, 2010;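 active = inhibition above the mean over all tested compounds plus 3 SD, cut at about 30% in these data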;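 note: inhibitors block probe labeling of enzyme so polarization drops; 0% = enzyme with DMSO and 100% = wells lacking PAFAH2 protein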
pPAFAH FP inh = pPAFAH enzyme inhibitors, primary screen, biochemical, fluorescence polarization, human. inhibition, % at 3.39 µM. Platelet-activating factor acetylhydrolase (Homo sapiens), Q13093. actives 1.5% (n = 330,000). recombinant pPAFAH, FP-rhodamine probe fluorescence polarization;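 active = inhibition above the mean inhibition across the screen plus 3 SD, cut at about 25% in these data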;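 note: inhibitors block binding of the rhodamine activity-based probe so polarization drops; 0% = enzyme with DMSO and 100% = wells lacking pPAFAH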
Target sequence (Q13093 whole entry, looked up): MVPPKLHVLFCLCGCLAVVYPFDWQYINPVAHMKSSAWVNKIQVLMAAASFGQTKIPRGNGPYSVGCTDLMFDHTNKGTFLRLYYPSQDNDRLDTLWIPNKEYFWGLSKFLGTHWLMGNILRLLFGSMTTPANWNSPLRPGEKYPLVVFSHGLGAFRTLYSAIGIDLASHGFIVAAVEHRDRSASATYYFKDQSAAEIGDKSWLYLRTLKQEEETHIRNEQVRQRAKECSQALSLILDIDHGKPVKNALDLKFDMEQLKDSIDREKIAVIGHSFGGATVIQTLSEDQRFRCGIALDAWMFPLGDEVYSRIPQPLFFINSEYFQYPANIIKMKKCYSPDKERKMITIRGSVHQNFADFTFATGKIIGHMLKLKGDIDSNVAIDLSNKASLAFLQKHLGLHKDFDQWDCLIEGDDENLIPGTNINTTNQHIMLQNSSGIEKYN
RBBP9 inh = human RBBP9 inhibitors, primary screen, biochemical, fluorescence polarization, FP-Rh probe, HTS. Serine hydrolase RBBP9 (Homo sapiens), O75884. recombinant RBBP9. inhibition, % at 7.94 µM. actives 0.2% (n = 220,000). AID 1515, 2009;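 active = inhibition above the campaign mean of all tested compounds plus 3 SD, cut at about 14% in these data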;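 note: plate controls were DMSO wells with RBBP9 for no effect and wells lacking RBBP9 protein for full effect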
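system = RBBP9 protein | input = RBBP9 at 2.5 µM in dispensed solution, before mixing | measured by = fluorescence polarization (mP), excitation 525 nm, emission 598 nm | incubation = enzyme-compound preincubation 30 min, then probe labeling 45 min, 25 °C | buffer or medium = Tris-NaCl-Pluronic buffer, pH 8.0 | compound = single dose 7.94 µM | also added = FP-Rh probe, 375 nM dispensing solution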
Numbers without * were called inactive; . = no result given.

SMILES	PAFAH1B2 FP inh	PAFAH1B3 inh	PAFAH2 FP inh	pPAFAH FP inh	RBBP9 inh
CC(C)CN(C(=O)COC(=O)CSc1ccc([N+](=O)[O-])cc1)C1CCS(=O)(=O)C1 (stereo unspecified)	24.7*	5.9	3.4	3.6	.
O=C(COC(=O)c1ccc(OC(F)F)cc1)NCCNC(=O)COC(=O)c1ccc(OC(F)F)cc1	3.3	-3.2	-0.5	-1.6	.
CCOC(=O)c1cc(C)sc1NC(=O)CN1CCN(C(=O)c2ccco2)CC1	0.6	5.3	4.4	26.2*	.
COC(=O)c1cccc(NC(=O)c2nn(C(C)C)c(=O)c3ccccc23)c1	3.6	2.0	9.3	24.9*	-3.7
O=C(/C=C/c1ccccc1)COC(=O)c1ccccc1	6.6	9.8	12.1	.	.
O=C1NC(CCc2ccccc2)C(=O)N1CCOc1cccc(Br)c1 (stereo unspecified)	25.7*	2.1	0.8	12.8	-0.2
O=C(Nc1cccnc1)c1ccc(S(=O)(=O)c2ccc(Cl)cc2)cc1	27.4*	4.3	-5.8	5.6	-5.4
Cc1nc(Nc2ccccc2)sc1-c1ccccc1	6.9	4.8	1.7	27.0*	11.3
CC(C)(C)NC(=O)CN(C(=O)c1ccc(CN2CCOCC2)o1)c1ccc2c(c1)OCCO2	3.0	-6.0	-4.3	0.5	-6.7
O=C1COC(c2ccccc2)C2CCCCN12 (stereo unspecified)	-1.8	5.1	2.5	0.8	-6.4
Cc1ccc(NC(=O)CN(C)C(=O)c2cc(-c3ccco3)nc3ccccc23)cc1	1.0	2.4	3.5	32.2*	.
Cc1ccc(S(=O)(=O)N/N=C/c2c(F)cccc2Cl)cc1	-0.6	2.9	8.1	-5.3	-8.8
COc1ccc(N2CCN(C(=O)CN(Cc3ccc(Cl)cc3)S(C)(=O)=O)CC2)cc1	1.3	3.5	-2.2	6.5	-12.8
NNC(=O)c1cc(NS(=O)(=O)c2cccs2)cc(NS(=O)(=O)c2cccs2)c1	15.0	21.3	17.1	29.4*	.
Cc1ccc(NS(=O)(=O)c2cc([N+](=O)[O-])ccc2NNC(=S)Nc2cccc(Cl)c2)c(C)c1	41.0*	-12.3	10.1	22.1	-13.3
CC(C)CNC(=O)[C@H](Cc1ccccc1)NC(=O)c1cccs1	3.5	1.5	3.5	2.7	.
COc1ccc(OC)c(NC(=O)CCC(=O)Oc2ccc(C)cc2)c1	5.3	3.7	-0.5	3.1	.
Cc1ccc2c(c1C)NC(C(=O)O)C1CC=CC21 (stereo unspecified)	8.8	11.5	43.7*	64.6*	.
S=c1[nH]nc(-c2ccc(Cl)cc2)n1Cc1ccccc1	37.1*	6.4	-3.4	3.7	-6.3
O=C(O)c1cccc(S(=O)(=O)Nc2ccc3[nH]c(=O)[nH]c3c2)c1	4.4	7.8	-1.1	6.2	4.5
c1ccc(C(c2ccccc2)c2nc(-c3cccnc3)no2)cc1	2.5	8.0	1.2	12.8	2.4
C[C@H](OC(=O)N1CCN(C(c2ccccc2)c2ccccc2)CC1)[C@@H]1O[C@@]2(C)CCC[C@H]1O2	-0.6	-0.2	0.4	10.7	.
COCCN(C(=O)CNC(=O)c1cccs1)C(C(=O)NC(C)(C)C)c1ccccc1 (stereo unspecified)	-3.8	1.5	-0.6	1.4	-4.1
O=C1N=C(N2CCN(c3cccc4ccccc34)CC2)S/C1=C/c1cccs1	-4.3	-1.3	5.1	-1.9	-2.5
O=C(COC(=O)c1c2c(nc3ccccc13)/C(=C\c1ccco1)CC2)NC1CCCC1	10.0	6.3	29.1	.	.
COc1ccc(S(=O)(=O)N2CCCCC2)cc1NC(=O)CCOc1cc(C)ccc1C	-0.3	6.4	7.5	1.9	.
CSc1nc2ccc(NS(=O)(=O)c3ccc4c(c3)OCCO4)cc2s1	0.0	4.3	-1.2	30.4*	1.8
COc1ccc(NS(=O)(=O)c2cccc(-c3nnc(-c4ccccc4)o3)c2)cc1	-0.7	7.6	10.8	29.7*	-12.7
O=C1CCC(=O)N1c1ccc(S(=O)(=O)Nc2ccc(Br)cc2)cc1	6.3	-3.5	-10.0	32.5*	.
CCOC(=O)c1cc(C)sc1NC(=O)CN1CCN(C(=O)C2CCCO2)CC1 (stereo unspecified)	2.5	-0.8	-3.9	27.3*	.
